Measured values from ChEMBL document CHEMBL1765020, “Synthesis and structure-affinity relationships of novel dibenzylideneacetone derivatives as probes for β-amyloid plaques” (J Med Chem, 2011).
The source made the active and inactive calls. The calls are words filed in the database; no cut-off is given here.

Key:
[1] = biological target: Amyloid-beta precursor protein (Homo sapiens) (UniProt P05067); experiment: Binding affinity to amyloid beta (1 to 42) aggregate in cortex of Alzheimer disease patient brain by immunohistochemical staining using amyloid beta antibody BC05; settings: tested as the 125I-labelled form
In short: (§1)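 Plaque presence and location in the AD patient temporal-lobe sections were confirmed by immunohistochemistry with monoclonal anti-Aβ1-42 antibody BC05.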

[2] = biological target: Amyloid-beta precursor protein (Homo sapiens) (UniProt P05067); experiment: Binding affinity to amyloid beta (1 to 42) aggregate in white matter of Alzheimer disease patient brain by autoradiography; format: tissue-based; settings: tested as the 125I-labelled form
In short: (§2)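 Human postmortem temporal-lobe paraffin sections were used: AD patient and normal control (person). They were deparaffinized (xylene, graded ethanol), held 30 min in PBS 0.2 M pH 7.4, incubated 1 h at room temperature with radiotracer (5 μCi/100 μL), washed 3 min in 40% ethanol, rinsed, dried and exposed to an imaging plate overnight.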

[3] = biological target: Amyloid-beta precursor protein (Homo sapiens) (UniProt P05067); experiment: Binding affinity to amyloid beta (1 to 42) aggregate in white matter of Alzheimer disease patient brain by immunohistochemical staining using amyloid beta antibody BC05; format: tissue-based; settings: tested as the 125I-labelled form; in short: as §1
[4] = Displacement of [125I]IMPY from amyloid beta (1 to 42) aggregate after 2 hrs by gamma counting
In short: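 Competition binding in 1 mL PBS (0.2 M, pH 7.4). Aggregated Aβ1-42 fibrils (60 nM final) with [125I]IMPY and inhibitor at 10^-5 to 10^-10 M, added in ethanol. Nonspecific binding was defined with 1 μM IMPY. Incubated 2 h at 37 °C with shaking, then vacuum-filtered through glass fibre filters and the bound fraction gamma-counted. IC50 was converted to Ki by Cheng-Prusoff; triplicate, mean ± SD.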

[5] = biological target: Amyloid-beta precursor protein (Homo sapiens) (UniProt P05067); experiment: Binding affinity to amyloid beta (1 to 42) aggregate in cortex of Alzheimer disease patient brain by autoradiography; settings: tested as the 125I-labelled form; in short: as §2

Sequence of Amyloid-beta precursor protein (Homo sapiens) (P05067 whole entry): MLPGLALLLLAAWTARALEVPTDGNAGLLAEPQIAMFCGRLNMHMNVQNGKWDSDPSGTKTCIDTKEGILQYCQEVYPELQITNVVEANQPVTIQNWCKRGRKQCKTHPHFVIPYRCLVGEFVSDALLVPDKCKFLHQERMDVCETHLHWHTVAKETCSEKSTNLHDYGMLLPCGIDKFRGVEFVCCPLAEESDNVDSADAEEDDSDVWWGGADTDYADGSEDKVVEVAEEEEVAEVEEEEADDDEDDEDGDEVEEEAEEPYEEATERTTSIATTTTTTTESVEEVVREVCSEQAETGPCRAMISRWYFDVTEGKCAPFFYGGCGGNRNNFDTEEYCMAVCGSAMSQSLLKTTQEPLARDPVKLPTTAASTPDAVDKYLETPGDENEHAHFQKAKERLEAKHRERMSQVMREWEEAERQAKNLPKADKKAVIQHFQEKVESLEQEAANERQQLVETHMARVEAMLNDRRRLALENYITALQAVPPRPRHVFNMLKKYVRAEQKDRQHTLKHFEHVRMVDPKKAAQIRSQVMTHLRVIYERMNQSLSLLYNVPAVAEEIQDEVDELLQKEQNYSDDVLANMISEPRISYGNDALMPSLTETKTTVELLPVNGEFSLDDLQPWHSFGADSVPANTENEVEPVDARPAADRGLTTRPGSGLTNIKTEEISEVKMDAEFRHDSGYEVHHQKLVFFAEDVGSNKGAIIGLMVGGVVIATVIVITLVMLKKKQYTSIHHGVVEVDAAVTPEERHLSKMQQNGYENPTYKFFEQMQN

Activity [1]: Active
Activity [2]: Active
Activity [3]: Active
Ki [4]: 0.9 nM
Activity [5]: Active
Structure (SMILES): CN(C)c1ccc(/C=C/C(=O)/C=C/c2ccc(I)cc2)cc1
